One test deals with JC. The test can be described thus: Modulatory activity at P-gp in mouse JC cells assessed as lowest drug concentration required to increase intracellular [3H]taxol accumulation pretreated for 30 mins prior to [3H]taxol addition measured after 60 mins by liquid scintillation counting analysis. It counts as cell-based. In short, it runs like this: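 JC cells were seeded at about 25% confluency and grown 3–4 days to near confluency. Medium was switched to serum-free, and compounds were preincubated for 30 min at 37 °C. About 0.1 µCi [³H]Taxol (75 Ci/mmol) per well followed, for 60 min at 37 °C. Cells were washed twice with ice-cold PBS and lysed in 1% SDS. Intracellular label was counted by liquid scintillation, and the lowest concentration giving maximal accumulation was recorded.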

The nature of test [1]: Cytotoxicity against mouse JC cells assessed as inhibition of cell survival after 48 hrs by SRB assay. Type of test: functional, cell-based. Summed up:
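JC (CRL-2116) cells kept in RPMI-1640 with L-glutamine, 10% FBS and 50 μg/ml gentamicin at 37 °C, 5% CO₂. Cells were seeded at about 20% confluency and left 24 h to attach, then exposed to a range of concentrations for 48 h. Cells were PBS-washed, fixed in 10% trichloroacetic acid and stained with 0.4% SRB in 1% acetic acid. Dye was dissolved in 10 mM Tris and absorbance read at 570 nm.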
In general terms: Sulforhodamine B stains cellular protein and so reports cell mass.

In ChEMBL document CHEMBL2331097, “Synthesis of 5,7-disubstituted-4-methyl-7H-pyrrolo[2,3-d]pyrimidin-2-amines as microtubule inhibitors” (Bioorg Med Chem, 2013) one finds LED and IC50 data, which are given here for 4 molecules.

SMILES strings stand for the structures. pIC50: −log10 of the molar value. Calls of active or inactive are those of the source. The calls are words filed in the database; no cut-off is given here.

As for `COc1cc(Cn2cc(CCc3cc(OC)c(OC)c(OC)c3)c3c(C)nc(N)nc32)cc(OC)c1`, the LED with JC was found to be 1.5 µM. For the same molecule, in test [1], the pIC50 (commonly the negative decadic logarithm of the IC50, by convention in mol/L) is 5.52.

In the case of `Cc1nc(N)nc2c1c(Sc1ccc(Cl)cc1)cn2Cc1ccccc1`, the LED result with JC is “inactive”. Also, the negative-log IC50 (pIC50) in test [1] was 5.12.

As for `CC(=O)O[C@H]1C(=O)[C@@]2(C)[C@H]([C@H](OC(=O)c3ccccc3)[C@]3(O)C[C@H](OC(=O)[C@H](O)[C@@H](NC(=O)c4ccccc4)c4ccccc4)C(C)=C1C3(C)C)[C@]1(OC(C)=O)CO[C@@H]1C[C@@H]2O` [PACLITAXEL], the pIC50 in test [1] is 6.82.

As for `COc1cccc(Cn2cc(CCc3cc(OC)c(OC)c(OC)c3)c3c(C)nc(N)nc32)c1`, the LED with JC was 0.5 µM. For the same molecule, the pIC50 in test [1] is 5.85.
